The text below walks through data of ChEMBL document CHEMBL4665889, “Design, Synthesis, and Pharmacological Characterization of a Neutral, Non-Prodrug Thrombin Inhibitor with Good Oral Pharmacokinetics” (J Med Chem, 2020).

What is called clearance is a measure of how efficiently the substance is removed, as volume per time. Lower therefore signals a low capacity for elimination. As usually defined, the Papp A→B is the apparent permeability from the apical to the basolateral side of a cell layer. The Tmax is the time at which the peak concentration occurs. The term IC50 denotes the concentration needed to halve the response being measured. A low value points to greater potency in that assay. By MRT is commonly meant the average time that molecules of a dose stay in the body.

The structures appear in SMILES notation. Calls of active or inactive are those of the source. The calls are words filed in the database; no cut-off is given here.

A short description of series [1]: Blood clearance in Wistar Hannover rat at 0.3 to 0.5 mg/kg, iv by LC-MS/MS analysis. The class given is ADME, organism-based. To be noted: whole blood, dose 0.3-0.5 mg/kg, time <=24 hrs. In outline: (§1)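 Male Wistar Hannover rats, catheterized under isoflurane; one day later iv injection into lateral tail vein at 0.3 to 0.5 mg/kg in plasma containing 2% DMSO. Blood sampled via catheter from 0.033 to 24 h. Plasma precipitated with acetonitrile, analysed by LC-MS/MS (10 mM ammonium acetate pH 3.0/acetonitrile gradient). PK parameters calculated from plasma concentrations.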

The nature of series [2]: Clearance in Wistar rat hepatocytes at 1 uM incubated up to 90 mins by LC-MS/MS analysis. The format is ADME, cell-based, Hepatocyte. To be noted: Wistar. An outline of the steps:
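Fresh male Wistar rat hepatocytes, 1 × 10⁶ viable cells/mL, in Williams' medium E at 37 °C, pH 7.4, with 1 μM substrate and <1% acetonitrile. Samples at 2–90 min quenched in acetonitrile and analysed by LC-MS/MS.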

The nature of series [3]: Permeability from apical to basolateral side in human Caco2 cells incubated for 2 hrs by LC-MS/MS analysis. The format is ADME, cell-based. To be noted: Caco-2. An outline of the steps: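 Caco-2 cells grown 15 d on 0.4 μm inserts, TEER ≥600 Ω. Compound (DMSO stock diluted 100-fold) in HBSS pH 7.4 with 10 mM HEPES and 20 mM glucose, added apically or basolaterally. Incubated 2 h at 37 °C and analysed by LC-MS/MS. Papp = (Vr/P0)·(1/S)·(P2/t); mean and SD.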
(In general: Caco-2 monolayers are a common model of the intestinal barrier.)

Series [4] has as its system Rattus norvegicus. Put plainly: Antithrombotic activity in HsdCpd:WU rat thrombosis model with venous stasis assessed as reduction in thrombus weight at 1 to 10 mg/kg, po dosed 90 mins before thrombus induction measured after 15 mins. The format is functional, organism-based. The settings on record: dose mg/kg 1-10, time 105.0 min. In outline: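 Anesthetized rats, n = 6−10 per dose group. Compound in PEG/water/glycerol or vehicle given by gavage 90 min before induction. Two loose sutures placed on vena cava below left renal vein; thromboplastin 0.5 mg/kg iv into femoral vein, sutures tied after 15 s. Segment removed 15 min later and thrombus weighed.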

A short description of series [5]: Toxicity in HsdCpd:WU rat model of arteriovenous shunt model assessed as prolongation of bleeding time at 0.6 to 6 mg/kg/hr, iv. The format is organism-based. To be noted: in vivo, dose 0.6-6 mg/kg/hr.
Series [6] can be described thus: Tmax in orally dosed healthy human. To be noted: in vivo, po. The class given is ADME, organism-based.
Series [7] concerns Plasma. Put plainly: Anticoagulation activity in human plasma assessed as drug level causing doubling of prothrombin time incubated for 3 mins. The format is functional. The settings on record: 0.05 h. An outline of the steps:
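Citrated human plasma (0.11 M citrate 1:9, spun ~4000g 15 min) incubated with compound at 37 °C for 3 min. Clotting started with thromboplastin and time to coagulation recorded. Value is the concentration doubling clotting time (PT or aPTT).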

The next series deals with Prothrombin (Rattus norvegicus, UniProt P18292). Put plainly: Inhibition of thrombin in rat plasma. The class given is cell-free.
Series [8] concerns Rattus norvegicus. In words: Antithrombotic activity in HsdCpd:WU rat model of arteriovenous shunt model assessed as reduction in thrombus weight at 0.6 to 6 mg/kg/hr, iv. The format is functional, organism-based. To be noted: dose mg/kg/hr 0.6-6. An outline of the steps: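 Fasting male HsdCpd:WU rats, 300−350 g, anesthetized with Inactin (150−180 mg/kg). Jugular vein and carotid artery linked by a 10 cm PE 60 shunt. Shunt opened 20 min after iv bolus for 15 min; thrombus on nylon thread weighed.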

Series [9] can be described thus: Terminal half-life in orally dosed healthy human. The format is ADME, organism-based. The settings on record: in vivo, po, read-out: beta t1/2 (converted).
Series [10] deals with Plasma. In words: Anticoagulation activity in human plasma assessed as drug level causing doubling of APTT incubated for 3 mins. The class given is functional. The settings on record: 0.05 h.
Series [11] has as its target T1, Coagulation factor VII (Homo sapiens) (UniProt P08709).
T1 sequence (whole entry): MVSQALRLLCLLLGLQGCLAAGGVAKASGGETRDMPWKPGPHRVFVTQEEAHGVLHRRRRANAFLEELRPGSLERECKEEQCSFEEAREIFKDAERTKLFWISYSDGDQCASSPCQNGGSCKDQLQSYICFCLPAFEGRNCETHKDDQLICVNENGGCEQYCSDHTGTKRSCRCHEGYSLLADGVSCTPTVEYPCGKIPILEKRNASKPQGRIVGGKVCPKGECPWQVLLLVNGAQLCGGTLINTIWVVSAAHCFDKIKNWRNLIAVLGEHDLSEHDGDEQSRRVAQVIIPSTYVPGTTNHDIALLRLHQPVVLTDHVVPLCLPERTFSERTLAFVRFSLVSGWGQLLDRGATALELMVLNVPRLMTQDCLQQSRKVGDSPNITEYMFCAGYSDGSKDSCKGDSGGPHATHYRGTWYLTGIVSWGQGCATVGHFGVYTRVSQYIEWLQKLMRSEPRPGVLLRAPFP
Put plainly: Inhibition of purified human plasma factor-7a up to 20 uM incubated for 30 mins by fluorescence based based coupled protease reaction assay. To be noted: dose microM <=20, time 30.0 min. An outline of the steps:
(§2)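 Final levels: thrombin 0.02 nM; FXa 1.3 nM; FXIa 0.15 nM; plasmin 1.2 nM (substrate 50 μM); tPA 2 nM; kallikrein 0.2 nM; trypsin 0.1 nM; other AMC substrates 5 μM. FVIIa 0.5 pM coupled with tissue factor, factor X 12 nM, FXa substrate 50 μM.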

Series [12] deals with Plasminogen (Homo sapiens) (UniProt P00747). In words: Inhibition of purified human plasma plasmin up to 20 uM using MeOSuc-Ala-Phe-Lys-AMC substrate incubated for 30 mins by fluorescence based assay. The settings on record: dose microM <=20, time 30.0 min. In outline: as §2
Series [13] can be described thus: MRT in Wistar Hannover rat at 0.3 to 0.5 mg/kg, iv by LC-MS/MS analysis. The format is ADME, organism-based. To be noted: in vivo, dose 0.3-0.5 mg/kg, time <=24 hrs. In outline:
as §1

The nature of series [14]: Half life in Wistar Hannover rat at 0.3 to 0.5 mg/kg, iv by LC-MS/MS analysis. The settings on record: in vivo, dose 0.3-0.5 mg/kg, time <=24 hrs. The class given is ADME, organism-based. An outline of the steps: as §1
The target of series [15] is T2, Nuclear receptor subfamily 1 group I member 2 (Homo sapiens, UniProt O75469).
T2 sequence (O75469 whole entry): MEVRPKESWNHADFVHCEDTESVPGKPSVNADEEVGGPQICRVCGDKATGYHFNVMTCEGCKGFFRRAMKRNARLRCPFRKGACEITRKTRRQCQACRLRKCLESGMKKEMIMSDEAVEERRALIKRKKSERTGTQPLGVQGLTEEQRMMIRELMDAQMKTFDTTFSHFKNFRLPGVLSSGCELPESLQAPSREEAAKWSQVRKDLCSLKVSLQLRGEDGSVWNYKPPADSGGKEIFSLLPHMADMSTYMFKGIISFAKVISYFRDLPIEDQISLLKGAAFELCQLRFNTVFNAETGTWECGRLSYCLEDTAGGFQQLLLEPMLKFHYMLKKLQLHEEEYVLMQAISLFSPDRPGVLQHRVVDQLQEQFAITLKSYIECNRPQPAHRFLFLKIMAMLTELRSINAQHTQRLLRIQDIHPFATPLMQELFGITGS
Put plainly: Activation of human PXR expressed in human HepG2 cells. The class given is ADME, cell-based. In outline: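 HepG2 cells transiently co-transfected with human PXR and a luciferase reporter under the human CYP3A4 promoter, 48 h before readout. 24 h after seeding, 1:3 serial dilutions (2 nM to 50 μM, 0.5% DMSO) added. Luminescence normalized to rifampicin (100%) and DMSO (0%). MEC is the lowest concentration raising signal above 4-fold SD of DMSO background.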

Sequence of Plasminogen (Homo sapiens) (P00747 97-580 limits assumed): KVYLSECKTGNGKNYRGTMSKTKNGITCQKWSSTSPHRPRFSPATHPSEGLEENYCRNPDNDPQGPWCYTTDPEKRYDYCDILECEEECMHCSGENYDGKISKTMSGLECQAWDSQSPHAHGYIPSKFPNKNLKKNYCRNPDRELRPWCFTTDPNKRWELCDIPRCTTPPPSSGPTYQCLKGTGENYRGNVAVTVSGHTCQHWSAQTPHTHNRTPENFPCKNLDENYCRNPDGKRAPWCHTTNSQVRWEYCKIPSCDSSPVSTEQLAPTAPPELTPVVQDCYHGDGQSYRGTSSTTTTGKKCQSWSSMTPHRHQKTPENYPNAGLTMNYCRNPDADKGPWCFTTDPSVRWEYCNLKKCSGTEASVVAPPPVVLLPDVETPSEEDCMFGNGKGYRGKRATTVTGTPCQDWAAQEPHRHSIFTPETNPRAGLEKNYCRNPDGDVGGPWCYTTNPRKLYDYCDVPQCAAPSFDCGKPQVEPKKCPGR
Sequence of Plasminogen (Homo sapiens) (P00747 581-810 limits assumed): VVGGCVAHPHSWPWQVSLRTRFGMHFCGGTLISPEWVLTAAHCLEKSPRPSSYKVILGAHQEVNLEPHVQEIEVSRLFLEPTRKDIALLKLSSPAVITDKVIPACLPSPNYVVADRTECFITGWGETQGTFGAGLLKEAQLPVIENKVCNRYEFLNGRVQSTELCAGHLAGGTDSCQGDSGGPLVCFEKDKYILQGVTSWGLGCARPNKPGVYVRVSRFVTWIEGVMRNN

The molecule `COc1cc(C(=O)N2C[C@H](C)OC[C@@H]2CCO)cc2nc(N[C@H](CF)c3cccc(Cl)c3)oc12` showed a clearance in [1] of 51.7 mL/min/kg. Besides, the CLhep predicted at 1 µM in [2] is 31.7 mL/min/kg. The molecule also showed an apical-to-basolateral permeability (Papp A→B) at 2 h in [3] of 13.1 ×10⁻⁶ cm/s. The Activity result with Rattus norvegicus [4] and in the series with Rattus norvegicus [8] was “Dose-dependent effect” each time. Further, the “fold change (FC)” value in series [5] was less than 2. Also, the Tmax in series [6] worked out at 0.75 h. Besides, in the series with Plasma [7], the 2PT was determined as 1.1 µM. On Prothrombin, this molecule registered an IC50 of 0.01 µM. Further, the half-life in series [9] is 9.5 h; in series [14], 1.4 h. For the same molecule, the 2aPTT with Plasma [10] turned out to be 0.7 µM. Further, the inhibition entry in series [11] and in series [12] was “inactive” throughout. Moreover, in series [13], the MRT was 1.2 h. Also, in series [15], the MEC amounted to 1.9 µM.
